According to ChEMBL document CHEMBL3817826, “H2S-Donating Doxorubicins May Overcome Cardiotoxicity and Multidrug Resistance” (J Med Chem, 2016):
Activity calls are given as the source filed them. No cut-off for these calls is given here.

Legend:
[1] = Half life of compound assessed as human serum esterase-mediated degradation at 100 uM by RP-HPLC analysis; format: ADME
Outline: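 10 mM DMSO stock added to human serum pre-warmed to 37 °C, giving 100 μM final. Samples taken over time and deproteinized with equal volume acetonitrile/0.1% HCOOH, then spun 2150 g 10 min and filtered. Analysed by RP-HPLC against 1–200 μM calibration. t1/2 from one-phase exponential decay fit, at least triplicate.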

[2] = Induction of H2S release from compound in IMDM at 100 uM incubated for 1 to 24 hrs using DNS-Az by fluorimetric assay-based HPLC analysis; format: physicochemical
Outline: (§1)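 Compound at 200 μM initial (half concentration for two low-solubility compounds) in medium or human serum at 37 °C with dansyl azide. Sampled at 1, 4 and 24 h, diluted with CH3CN, spun and filtered. Isocratic RP-HPLC with fluorescence ex 340/em 535 nm. Dansyl amide peak quantified against NaHS calibration as H2S index. At least triplicate.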

U2OS [3] = experiment: Drug uptake in human U2OS cells at 5 uM incubated for 24 hrs by fluorimetrical analysis; format: ADME, cell-based
Outline: (§2)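 Intracellular drug measured after 24 h exposure to 5 μM. Cell lysates read fluorimetrically at ex 475/em 553 nm with cell-free blank subtracted. Converted by calibration curve to nmol drug/mg cell protein. Duplicate, n = 3, mean ± SD.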

U2OS [4] = experiment: Induction of intracellular ROS accumulation in human U2OS/DX580 cells at 5 uM incubated for 24 hrs by DCFDA-AM probe-based fluorimetrical analysis relative to control; format: functional, cell-based
Outline: (§3)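 After 24 h at 5 μM, 1×10^6 cells in 0.5 mL PBS were loaded with 5 μM DCFDA-AM for 30 min at 37 °C, spun and resuspended. Fluorescence read at ex 492/em 517 nm, expressed as nmol ROS/mg cell protein. Duplicate, n = 3, mean ± SD.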

[5] = Drug uptake in human U2OS/DX30 cells at 5 uM incubated for 24 hrs by fluorimetrical analysis; format: ADME, cell-based; outline: as §2
[6] = Drug uptake in human U2OS/DX100 cells at 5 uM incubated for 24 hrs by fluorimetrical analysis; format: ADME, cell-based; outline: as §2
[7] = Half life of compound in pre-heated DMEM at 200 uM at 37 degC by RP-HPLC analysis; format: physicochemical
Outline: (§4)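 10 mM DMSO stock diluted into medium pre-warmed to 37 °C, giving 200 μM final, then incubated at 37 °C. Aliquots diluted 1:1 with acetonitrile/0.1% HCOOH, filtered and run on RP-HPLC, quantified against 1–200 μM standards. t1/2 from one-phase exponential decay fit, at least triplicate.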

U2OS [8] = experiment: Increase in intracellular ROS accumulation in human U2OS cells at 5 uM incubated for 24 hrs in presence of hydroxocobalamin by DCFDA-AM probe-based fluorimetrical analysis relative to control; format: functional, cell-based
Outline: (§5)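 Cells grown in DMEM with 10% FBS at 37 °C, 5% CO2, resistant variants selected in 30, 100 or 580 ng/mL doxorubicin; treated 24 h with 5 μM drug plus 100 μM hydroxocobalamin. 1×10^6 cells loaded 30 min at 37 °C with 5 μM DCFDA-AM in PBS; fluorescence at ex 492/em 517 nm, expressed as nmol ROS/mg protein; duplicates, n = 3.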

U2OS [9] = experiment: Increase in intracellular ROS accumulation in human U2OS/DX580 cells at 5 uM incubated for 24 hrs in presence of hydroxocobalamin by DCFDA-AM probe-based fluorimetrical analysis relative to control; format: functional, cell-based; outline: as §5
Serum = experiment: Induction of H2S release from compound in human serum at 100 uM incubated for 1 to 24 hrs using DNS-Az by fluorimetric assay-based HPLC analysis; format: functional; outline: as §1
H9c2 [10] = experiment: Cytotoxicity in rat H9c2 cells at 5 uM incubated for 24 hrs by LDH release-based spectrofluorimetrical analysis relative to control; format: cell-based; settings: h9c2, 24 h
Outline: (§6)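 Cells exposed 24 h to 5 μM drug in DMEM with 10% FBS at 37 °C, 5% CO2. Medium spun 12,000 × g 5 min. Cells sonicated in 82.3 mM triethanolamine phosphate-HCl pH 7.6. LDH in medium and lysate followed 6 min at 340 nm. Extracellular LDH reported as % of total dish activity, duplicate, n = 3, mean ± SD.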

H9c2 [11] = experiment: Cytotoxicity in rat H9c2 cells assessed as intracellular ROS accumulation at 5 uM incubated for 24 hrs in presence of hydroxocobalamin by DCFDA-AM probe-based fluorimetrical analysis relative to control; format: cell-based; settings: h9c2, 24 h
Outline: (§7)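 H9c2 cells held 24 h with 5 μM drug plus 100 μM hydroxocobalamin, then loaded with 5 μM DCFDA-AM for 30 min at 37 °C. Fluorescence read at 492/517 nm, expressed as nmol ROS/mg protein. Duplicate, n = 3.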

H9c2 [12] = experiment: Cytotoxicity in rat H9c2 cells at 5 uM incubated for 24 hrs in presence of NAC by LDH release-based spectrofluorimetrical analysis relative to control; format: cell-based; settings: h9c2, 24 h
U2OS [13] = experiment: Increase in intracellular ROS accumulation in human U2OS/DX30 cells at 5 uM incubated for 24 hrs in presence of hydroxocobalamin by DCFDA-AM probe-based fluorimetrical analysis relative to control; format: functional, cell-based; outline: as §5
U2OS [14] = experiment: Activity at PgP in human […] cells assessed as Vmax measured per mg of protein incubated for 20 mins by fluorimetrical analysis; format: cell-based
Outline: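 U-2OS/DX580 cells exposed 20 min to 0-50 μM drug, washed, intracellular doxorubicin read fluorimetrically; parallel dishes left a further 10 min at 37 °C before reading. Efflux rate (difference, nmol extruded/min/mg cell protein) plotted against initial concentration; Vmax and Km fitted. Means ± SD, n = 3.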

[15] = Induction of H2S release from compound in DMEM at 100 uM incubated for 1 to 24 hrs using DNS-Az by fluorimetric assay-based HPLC analysis; format: physicochemical; outline: as §1
[16] = Stability of compound in pre-heated IMDM at 200 uM at 37 degC by RP-HPLC analysis; format: physicochemical; outline: as §4
H9c2 [17] = experiment: Cytotoxicity in rat H9c2 cells assessed as intracellular ROS accumulation at 5 uM incubated for 24 hrs by DCFDA-AM probe-based fluorimetrical analysis relative to control; format: cell-based; settings: h9c2, 24 h; outline: as §3
U2OS [18] = experiment: Increase in intracellular ROS accumulation in human U2OS/DX100 cells at 5 uM incubated for 24 hrs in presence of hydroxocobalamin by DCFDA-AM probe-based fluorimetrical analysis relative to control; format: functional, cell-based; outline: as §5
[19] = Drug uptake in human U2OS/DX580 cells at 5 uM incubated for 24 hrs by fluorimetrical analysis; format: ADME, cell-based; outline: as §2
U2OS [20] = experiment: Induction of intracellular ROS accumulation in human U2OS/DX30 cells at 5 uM incubated for 24 hrs by DCFDA-AM probe-based fluorimetrical analysis relative to control; format: functional, cell-based; outline: as §3
[21] = molecular target: DNA topoisomerase 2-alpha (Homo sapiens) (UniProt P11388); experiment: Inhibition of human topoisomerase 2-mediated DNA cleavage at 5 uM using supercoiled pHOT1 plasmid as substrate by agarose gel electrophoresis
DNA topoisomerase 2-alpha (Homo sapiens), sequence (P11388 whole entry): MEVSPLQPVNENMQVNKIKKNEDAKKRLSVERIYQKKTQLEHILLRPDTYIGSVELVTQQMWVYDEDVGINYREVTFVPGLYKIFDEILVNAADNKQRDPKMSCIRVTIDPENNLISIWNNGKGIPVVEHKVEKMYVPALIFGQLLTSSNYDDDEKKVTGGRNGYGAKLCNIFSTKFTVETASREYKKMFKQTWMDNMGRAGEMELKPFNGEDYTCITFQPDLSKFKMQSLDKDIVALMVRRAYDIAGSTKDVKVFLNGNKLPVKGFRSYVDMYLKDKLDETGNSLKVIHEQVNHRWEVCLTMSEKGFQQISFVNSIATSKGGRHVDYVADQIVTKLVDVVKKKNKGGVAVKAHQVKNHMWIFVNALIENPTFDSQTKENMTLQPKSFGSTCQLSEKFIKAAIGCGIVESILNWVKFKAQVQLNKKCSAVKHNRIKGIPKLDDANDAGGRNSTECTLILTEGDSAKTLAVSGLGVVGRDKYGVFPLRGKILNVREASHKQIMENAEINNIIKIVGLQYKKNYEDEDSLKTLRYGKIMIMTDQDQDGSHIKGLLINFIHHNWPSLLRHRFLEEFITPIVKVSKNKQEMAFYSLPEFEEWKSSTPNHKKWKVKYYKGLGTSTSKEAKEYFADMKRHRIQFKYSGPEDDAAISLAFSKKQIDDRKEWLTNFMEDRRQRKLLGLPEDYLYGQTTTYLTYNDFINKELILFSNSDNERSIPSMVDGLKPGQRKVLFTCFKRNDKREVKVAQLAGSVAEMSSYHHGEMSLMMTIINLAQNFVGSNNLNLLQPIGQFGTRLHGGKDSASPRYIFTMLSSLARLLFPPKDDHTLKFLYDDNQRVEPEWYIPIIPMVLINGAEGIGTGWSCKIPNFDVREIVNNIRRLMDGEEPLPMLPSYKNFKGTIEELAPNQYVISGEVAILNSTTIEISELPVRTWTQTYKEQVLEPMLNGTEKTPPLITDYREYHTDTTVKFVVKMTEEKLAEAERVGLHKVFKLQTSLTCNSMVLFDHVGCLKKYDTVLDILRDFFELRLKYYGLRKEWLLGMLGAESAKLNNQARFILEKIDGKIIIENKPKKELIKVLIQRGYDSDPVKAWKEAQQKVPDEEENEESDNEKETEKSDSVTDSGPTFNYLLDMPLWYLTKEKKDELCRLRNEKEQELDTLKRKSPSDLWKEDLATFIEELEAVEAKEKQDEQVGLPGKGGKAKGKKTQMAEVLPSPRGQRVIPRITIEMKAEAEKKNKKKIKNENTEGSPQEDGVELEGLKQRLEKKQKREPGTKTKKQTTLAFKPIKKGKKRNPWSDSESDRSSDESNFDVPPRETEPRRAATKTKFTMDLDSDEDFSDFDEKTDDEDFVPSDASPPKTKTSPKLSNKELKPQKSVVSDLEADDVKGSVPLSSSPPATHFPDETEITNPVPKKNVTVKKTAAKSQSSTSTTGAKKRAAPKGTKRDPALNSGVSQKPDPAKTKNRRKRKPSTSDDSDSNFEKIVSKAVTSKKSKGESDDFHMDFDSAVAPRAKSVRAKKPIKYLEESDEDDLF

U2OS [22] = experiment: Induction of intracellular ROS accumulation in human U2OS cells at 5 uM incubated for 24 hrs by DCFDA-AM probe-based fluorimetrical analysis relative to control; format: functional, cell-based; outline: as §3
U2OS [23] = experiment: Induction of intracellular ROS accumulation in human U2OS/DX100 cells at 5 uM incubated for 24 hrs by DCFDA-AM probe-based fluorimetrical analysis relative to control; format: functional, cell-based; outline: as §3
H9c2 [24] = experiment: Drug uptake in rat H9c2 cells at 5 uM incubated for 24 hrs by fluorimetrical analysis; format: ADME, cell-based; settings: h9c2, 24 h; outline: as §2
U2OS [25] = experiment: Effect on doxorubicin-mediated cytotoxicity in human U2OS/DX580 cells at 5 uM incubated for 24 hrs LDH release-based spectrofluorimetrical analysis relative to control; format: functional, cell-based; outline: as §6
U2OS [26] = experiment: Activity at PgP in human U2OS/[…] cells assessed as Vmax for doxorubicin measured per mg of protein incubated for 20 mins by fluorimetrical analysis (reference value: […] +/- […] nmol/min); format: cell-based
U2OS [27] = experiment: Reduction of doxorubicin-mediated ROS accumulation in human U2OS/DX580 cells at 5 uM incubated for 24 hrs by DCFDA-AM probe-based fluorimetrical analysis relative to control; format: functional, cell-based
U2OS [28] = experiment: Effect on doxorubicin accumulation in human U2OS/DX580 cells at 5 uM incubated for 24 hrs by fluorimetrical analysis; format: functional, cell-based
H9c2 [29] = experiment: Cytotoxicity in rat H9c2 cells at 5 uM incubated for 24 hrs in presence of hydroxocobalamin by LDH release-based spectrofluorimetrical analysis relative to control; format: cell-based; settings: h9c2, 24 h
Outline: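 H9c2 cardiomyocytes given 5 μM drug for 24 h with 100 μM hydroxocobalamin as H2S scavenger. LDH measured at 340 nm over 6 min in medium and lysate. Extracellular activity taken as % of total, duplicate, n = 3.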

H9c2 [30] = experiment: Cytotoxicity in rat H9c2 cells assessed as reduction in basal ROS level at 5 uM incubated for 24 hrs in presence of hydroxocobalamin by DCFDA-AM probe-based fluorimetrical analysis; format: cell-based; settings: h9c2, 24 h; outline: as §7
U2OS [31] = experiment: Reduction of doxorubicin-mediated ROS accumulation in human U2OS/DX100 cells at 5 uM incubated for 24 hrs by DCFDA-AM probe-based fluorimetrical analysis relative to control; format: functional, cell-based
U2OS [32] = experiment: Increase in doxorubicin accumulation in human U2OS/DX30 cells at 5 uM incubated for 24 hrs by fluorimetrical analysis; format: functional, cell-based
U2OS [33] = experiment: Reduction of doxorubicin-mediated cytotoxicity in human U2OS cells at 5 uM incubated for 24 hrs by DCFDA-AM probe-based fluorimetrical analysis relative to control; format: functional, cell-based
H9c2 [34] = experiment: Cytotoxicity in rat H9c2 cells assessed as reduction in basal ROS level at 5 uM incubated for 24 hrs by DCFDA-AM probe-based fluorimetrical analysis; format: cell-based; settings: h9c2, 24 h; outline: as §3
H9c2 [35] = experiment: Effect on doxorubicin accumulation in rat H9c2 cells at 5 uM incubated for 24 hrs by fluorimetrical analysis; format: functional, cell-based
H9c2 [36] = experiment: Cytotoxicity in rat H9c2 cells at 5 uM coincubated with doxorubicin for 24 hrs in presence of hydroxocobalamin by LDH release-based spectrofluorimetrical analysis relative to control; format: cell-based; settings: h9c2, 24 h
U2OS [37] = experiment: Reduction of doxorubicin-mediated ROS accumulation in human U2OS/DX30 cells at 5 uM incubated for 24 hrs by DCFDA-AM probe-based fluorimetrical analysis relative to control; format: functional, cell-based
U2OS [38] = experiment: Increase in doxorubicin-mediated cytotoxicity in human U2OS/DX100 cells at 5 uM incubated for 24 hrs by LDH release-based spectrofluorimetrical analysis relative to control; format: functional, cell-based; outline: as §6
U2OS [39] = experiment: Increase in doxorubicin-mediated cytotoxicity in human U2OS/DX30 cells at 5 uM incubated for 24 hrs by LDH release-based spectrofluorimetrical analysis relative to control; format: functional, cell-based; outline: as §6
H9c2 [40] = experiment: Reduction of doxorubicin-mediated cytotoxicity in rat H9c2 cells at 5 uM incubated for 24 hrs by LDH release-based spectrofluorimetrical analysis relative to control; format: functional, cell-based
U2OS [41] = experiment: Increase in doxorubicin accumulation in human U2OS/DX100 cells at 5 uM incubated for 24 hrs by fluorimetrical analysis; format: functional, cell-based

## COc1cccc2c1C(=O)c1c(O)c3c(c(O)c1C2=O)C[C@@](O)(C(=O)COC(=O)c1ccc(-c2ssc(=S)c2-c2ccccc2)cc1)C[C@@H]3O[C@H]1C[C@H](N)[C@H](O)[C@H](C)O1.Cl
[1]
  half-life at 100 µM: 2.8 h
[2]
  Activity: Not Active
U2OS [3]
  Drug uptake: Active
U2OS [4]
  Activity: inactive
[5]
  Drug uptake: Active
[6]
  Drug uptake: Active
[7]
  half-life at 200 µM: > 24 h
U2OS [8]
  Activity: Active
U2OS [9]
  Activity: Active
Serum
  Activity: Active
H9c2 [10]
  Activity: Non-toxic
H9c2 [11]
  Activity: Toxic
H9c2 [12]
  Activity: Non-toxic
U2OS [13]
  Activity: Active
U2OS [14]
  Vmax: 10.2 nmol/min/mg
[15]
  Activity: Not Active
[16]
  Stability: Stable
H9c2 [17]
  Activity: Non-toxic
U2OS [18]
  Activity: Active
[19]
  Drug uptake: Active
U2OS [20]
  Activity: inactive
[21]
  inhibition: inactive
U2OS [22]
  Activity: inactive
U2OS [23]
  Activity: inactive
H9c2 [24]
  Drug uptake: Active

## O=C(O)c1ccc(-c2ssc(=S)c2-c2ccccc2)cc1
U2OS [25]
  Activity: inactive
U2OS [26]
  Vmax: 16 nmol/min/mg
U2OS [27]
  Activity: Active
U2OS [28]
  Activity: inactive
H9c2 [10]
  Activity: Non-toxic
H9c2 [29]
  Activity: Toxic
H9c2 [30]
  Activity: Toxic
U2OS [31]
  Activity: Active
U2OS [32]
  Activity: Active
U2OS [33]
  Activity: Active
H9c2 [34]
  Activity: Non-toxic
H9c2 [35]
  Activity: inactive
H9c2 [36]
  Activity: Toxic
U2OS [37]
  Activity: Active
U2OS [38]
  Activity: Active
U2OS [39]
  Activity: Active
H9c2 [40]
  Activity: Active
U2OS [41]
  Activity: Active
